Data set [1] deals with T1, Programmed cell death protein 1/Programmed cell death 1 ligand 1 (Homo sapiens) (UniProt Q15116+Q9NZQ7). Put plainly: Inhibition of PD-1/PD-L1 interaction in human PBMCs cocultured with CHO cells expressing PD-L1/TCRAct assessed as increase in CD25 expression on CD8+ T cells at 0.1 to 2.5 uM incubated for 48 hrs by flow cytometry. The class given is cell-based. The note with it: PBMC, dose 0.1-2.5 µM. The gist of the method: (§1)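 PBMCs isolated by density gradient from healthy donor blood (citrate dextrose anticoagulant). 3 × 10^5 cells added to preseeded CHO/TCRAct/PD-L1 cells with compound at 0.1, 0.5 or 2.5 μM, 0.1% DMSO as control. Cocultured 48 h at 37 °C, 5% CO2. Detached cells stained 20 min at RT for CD4, CD8, CD69, CD25, HLA-DR, PD-1; flow cytometry. Four donors; one-way ANOVA with Fisher post hoc.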
On the technique in general: A flow cytometer gives signals particle by particle.

The target of data set [2] is T1, Programmed cell death protein 1/Programmed cell death 1 ligand 1 (Homo sapiens). Put plainly: Inhibition of PD-1/PD-L1 interaction in human Jurkat cells cocultured with CHO cells expressing PD-Ll/TCRAct assessed as activation of effector Jurkat cells at 0.01 to 100 uM incubated for 6 hrs by luciferase reporter gene based immune checkpoint blockade cell-based assay. As to conditions: dose 0.01-100 µM. The gist of the method:
(§2)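 CHO/TCRAct/PD-L1, CHO/TCRAct or CHO-K1 cells seeded at 10,000/well. Next day overlaid with Jurkat-ECs (20,000/well) plus compound dilutions, DMSO held at 0.1%. Incubated 6 h at 37 °C, 5% CO2; luciferase reagent added for 20 min at room temperature; luminescence read. Fold induction over DMSO-treated cells; mean ± SD, 3–5 experiments; EC50 by Hill fit.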
(In general: Reporter assays use an easily measured gene product as a stand-in for the process of interest.)

Data set [3] shares this target. Put plainly: Inhibition of PD-1/PD-L1 interaction in human PBMCs cocultured with CHO cells expressing PD-L1/TCRAct assessed as increase in PD-1 receptor expression on CD4+ T cells at 0.1 to 2.5 uM incubated for 48 hrs by flow cytometry. The class given is cell-based. The note with it: PBMC, dose 0.1-2.5 µM. The gist of the method:
as §1

For data set [4] the target is unchanged. Put plainly: Inhibition of PD-1/PD-L1 interaction in human PBMCs cocultured with CHO cells expressing PD-L1/TCRAct assessed as increase in HLA-DR expression on CD4+ T cells at 0.1 to 2.5 uM incubated for 48 hrs by flow cytometry. The note with it: PBMC, dose 0.1-2.5 µM. The class given is cell-based. In a few lines:
as §1

The target is the same in data set [5]. Put plainly: Inhibition of PD-1/PD-L1 interaction in human Jurkat cells cocultured with CHO cells expressing TCRAct assessed as activation of effector Jurkat cells incubated for 6 hrs by luciferase reporter gene based immune checkpoint blockade cell-based assay. In a few lines: as §2
Data set [6] shares this target. Put plainly: Inhibition of PD-1/PD-L1 interaction in human PBMCs cocultured with in CHO cells expressing PD-L1/TCRAct assessed as increase in HLA-DR expression on CD8+ T cells at 0.1 to 2.5 uM incubated for 48 hrs by flow cytometry. The format is cell-based. As to conditions: PBMC, dose 0.1-2.5 µM. In a few lines:
as §1

Data set [7] has the same target. Put plainly: Inhibition of PD-1/PD-L1 interaction in human PBMCs cocultured with CHO cells expressing PD-L1/TCRAct assessed as increase in CD25 expression on CD4+ T cells at 0.1 to 2.5 uM incubated for 48 hrs by flow cytometry. The class given is cell-based. As to conditions: PBMC, dose 0.1-2.5 µM. In a few lines:
as §1

For data set [8], the system named is Jurkat. Put plainly: Cytotoxicity against human Jurkat effector cells at 10 uM after 48 hrs. The format is cell-based. The gist of the method:
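Jurkat-ECs (PD-1, NFAT-RE luciferase) exposed to increasing compound concentrations, DMSO constant at 0.1%. After 48 h, tetrazolium redox dye added for a further 2 h at 37 °C, 5% CO2. Absorbance at 590 nm, 750 nm reference. Survival relative to DMSO controls; mean ± SD of three independent experiments; EC50 from dose–response curve.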

Data set [9] concerns the target T1, Programmed cell death protein 1/Programmed cell death 1 ligand 1 (Homo sapiens). Put plainly: Inhibition of PD-1/PD-L1 interaction in human PBMCs cocultured with CHO cells expressing PD-L1/TCRAct assessed as increase in PD-1 receptor expression on CD8+ T cells at 0.1 to 2.5 uM incubated for 48 hrs by flow cytometry. The class given is cell-based. As to conditions: PBMC, dose 0.1-2.5 µM. In a few lines: as §1

The target in data set [10] is Programmed cell death 1 ligand 1 (Homo sapiens) (UniProt Q9NZQ7). Put plainly: Binding affinity to human PD-L1 assessed as induction of protein dimerization by 1H NMR method.
Chain of Programmed cell death 1 ligand 1 (Homo sapiens) (Q9NZQ7 whole entry): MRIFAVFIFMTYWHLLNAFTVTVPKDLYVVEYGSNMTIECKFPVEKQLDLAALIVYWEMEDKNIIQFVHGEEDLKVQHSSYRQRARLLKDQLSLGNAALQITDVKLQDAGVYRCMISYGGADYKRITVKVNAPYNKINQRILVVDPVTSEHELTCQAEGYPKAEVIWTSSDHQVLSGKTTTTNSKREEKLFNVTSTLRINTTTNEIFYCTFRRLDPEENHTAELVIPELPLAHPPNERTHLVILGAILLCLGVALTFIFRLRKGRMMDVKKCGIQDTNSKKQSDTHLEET
For data set [11], the target named is T1, Programmed cell death protein 1/Programmed cell death 1 ligand 1 (Homo sapiens). Put plainly: Inhibition of PD-1/PD-L1 interaction in human PBMCs cocultured with CHO cells expressing PD-L1/TCRAct assessed as increase in IL-2 expression at 0.1 to 2.5 uM incubated for 48 hrs by TCA. The note with it: PBMC, dose 0.1-2.5 µM. The class given is cell-based. The gist of the method:
(§3)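 Culture supernatants taken from 48 h cocultures of PBMCs with CHO/TCRAct/PD-L1 cells (compound 0.1, 0.5, 2.5 μM). IL-2, IL-6, IL-10, IFN-γ, TNFα quantified by cytometric bead array against standard curves. Per donor, normalized to untreated PBMC plus CHO/TCRAct coculture. Mean ± SEM of four donors; one-way ANOVA, Fisher post hoc.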

Data set [12] shares this target. Put plainly: Inhibition of PD-1/PD-L1 interaction in human PBMCs cocultured with CHO cells expressing PD-L1/TCRAct assessed as increase in TNFalpha expression at 0.1 to 2.5 uM incubated for 48 hrs by TCA. The format is cell-based. As to conditions: PBMC, dose 0.1-2.5 µM. The gist of the method: as §3
The target is the same in data set [13]. Put plainly: Inhibition of PD-1/PD-L1 interaction in human PBMCs cocultured with CHO cells expressing PD-L1/TCRAct assessed as increase in INFgamma expression at 0.1 to 2.5 uM incubated for 48 hrs by TCA. The format is cell-based. As to conditions: PBMC, dose 0.1-2.5 µM. The gist of the method:
as §3

The target of data set [14] is Programmed cell death 1 ligand 1 (Mus musculus) (UniProt Q9EP73). Put plainly: Binding affinity to mouse PD-L1 assessed as induction of protein dimerization by 1H NMR method.
Chain of Programmed cell death 1 ligand 1 (Mus musculus) (Q9EP73 whole entry): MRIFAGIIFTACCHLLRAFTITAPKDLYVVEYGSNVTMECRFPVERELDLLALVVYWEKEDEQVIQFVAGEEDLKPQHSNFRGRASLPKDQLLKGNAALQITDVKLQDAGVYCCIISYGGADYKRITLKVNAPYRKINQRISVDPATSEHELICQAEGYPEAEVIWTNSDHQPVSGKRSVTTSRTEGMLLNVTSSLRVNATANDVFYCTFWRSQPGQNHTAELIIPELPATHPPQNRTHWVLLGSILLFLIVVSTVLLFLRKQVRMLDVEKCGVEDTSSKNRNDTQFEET
Data set [15] addresses T1, Programmed cell death protein 1/Programmed cell death 1 ligand 1 (Homo sapiens). Put plainly: Inhibition of PD-1/PD-L1 interaction in human PBMCs cocultured with CHO cells expressing PD-L1/TCRAct assessed as increase in IL-10 expression at 0.1 to 2.5 uM incubated for 48 hrs by TCA. The format is cell-based. As to conditions: PBMC, dose 0.1-2.5 µM. In a few lines:
as §3

Data set [16] has the same target. Put plainly: Inhibition of PD-1/PD-L1 interaction in human PBMCs cocultured with CHO cells expressing PD-L1/TCRAct assessed as increase in IL-6 expression at 0.1 to 2.5 uM incubated for 48 hrs by TCA. The format is cell-based. The note with it: PBMC, dose 0.1-2.5 µM. The gist of the method:
as §3

The source made the active and inactive calls. The rule behind the calls is not given here.

On to `COc1cc(-c2cccc(-c3ccc4c(c3)OCCO4)c2Cl)ccc1CNCCNC(N)=O`, for which the inhibition result in [1], in [4], in data set [5], in data set [6] and in data set [7] was “inactive” throughout. In addition, the inhibition result in data set [2], in data set [3] and in [9] was “Active” throughout. For the same compound, in data set [8], the Activity entry is given as “Non-Toxic”.

As to `COc1cc(-c2cccc(-c3ccc4c(c3)OCCO4)c2Cl)ccc1CNCCNC(C)=O`, in data set [2], the inhibition result was “Active”. Further, in [10], the result was Active. Further, the inhibition result in data set [5] is “inactive”. Moreover, in data set [8], the Activity result was “Non-Toxic”.

In the case of `CC(=O)NCCNCc1ccc(-c2cccc(-c3ccc4c(c3)OCCO4)c2Cl)cc1OCC#N`, the result in [10] was Active.

`COc1cc(-c2cccc(-c3ccc4c(c3)OCCO4)c2Cl)ccc1CNCCNS(C)(=O)=O`: the inhibition entry in [2] is “Active”. Further, the inhibition result in [5] is “inactive”. In data set [8], the Activity entry is “Non-Toxic”.

Regarding `COc1cc(-c2cccc(-c3ccc4c(c3)OCCO4)c2Cl)ccc1CNC(CO)(CO)CO`, the inhibition result in data set [11], in [12], in data set [13], in [1], in [2] and in [3] was “Active” in each case. The inhibition entry in data set [4], in data set [15], in data set [6], in [7], in data set [16] and in [9] was “Active” in each case. The result in data set [14] was inactive. Moreover, in data set [10], the outcome was Active. In data set [5], the inhibition result is “inactive”. In data set [8], the Activity entry is “Non-Toxic”.

`COc1cc(-c2cccc(-c3ccc4c(c3)OCCO4)c2Cl)ccc1CNC(CO)CO`: the inhibition result in data set [2] was “Active”. For the same compound, the inhibition result in data set [5] was “inactive”. For the same compound, in data set [8], the Activity entry is “Non-Toxic”.

With `COc1cc(-c2cccc(-c3ccc4c(c3)OCCO4)c2Cl)ccc1CNCCNC(=O)CN`, the inhibition result in data set [2] was “Active”. The inhibition result in [5] was “inactive”. In addition, the Activity result in [8] is reported as “Non-Toxic”.

The record behind these values is ChEMBL document CHEMBL4834474, “Terphenyl-Based Small-Molecule Inhibitors of Programmed Cell Death-1/Programmed Death-Ligand 1 Protein-Protein Interaction” (J Med Chem, 2021).
